Measured values from ChEMBL document CHEMBL4513216, “Probing the Open Global Health Chemical Diversity Library for Multistage-Active Starting Points for Next-Generation Antimalarials” (ACS Infect Dis, 2020).

Test: Toxicity liver stage against HepG2, at 10uM
Assay type: cell-based
Parameters: test concentration 10 uM, cell line HepG2-A16-CD81EGFP
Details: human, HepG2-A16-CD81EGFP cells; read-out: INHIBITION
Procedure, shortened: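 Uninfected HepG2-A16-CD81EGFP cells, 3 × 10^3 per well, 1536-well, plated on prespotted compound at 10 μM final, parasite-free screening media added to match infected plates; puromycin 10 μM positive, DMSO 0.5% negative; run in parallel with 48 h PbLuc assay at 37 °C, 5% CO2; viability by CellTiter-Glo luminescence, normalized to controls.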

| SMILES | cytotoxicity at 10 µM [%] |
| --- | --- |
| CCN(CC)Cc1cc(=O)n2c(n1)CN(S(=O)(=O)C1CC1)CCC2 | 6.95 |
| Cc1cc(CN(C)C(=O)C2CC(=O)N(Cc3cccnc3)C2)on1 (stereo unspecified) | 2.95 |
| CCC(CC)C(CNC(=O)Nc1ccc(C)cc1)N1CCOCC1 (stereo unspecified) | -5.9 |
| COCCn1ccnc1C1CCN(c2cccc(C(=O)O)n2)CC1 | -2.74 |
| O=C(CN1CCCC1Cn1cccn1)NC1CCOCC1 (stereo unspecified) | -23.2 |
| CC(C)C(=O)Nc1cccc(CNC(=O)CSCc2ccccn2)c1 | 9.65 |
| Cc1noc(-c2ccnc(N3CCC(CN4CCOCC4)CC3)c2)n1 | -2.11 |
| Cc1nonc1CN(C)Cc1c[nH]nc1-c1ccc(F)cc1F | 11.9 |
| COCCn1cc(CCC(=O)Nc2c(C)nn(C)c2C)c2ccccc21 | -177 |
| Cc1cc(C(=O)N2CCCC2c2nnc3n2CCCCC3)no1 (stereo unspecified) | -14 |
| Cc1cnn(CC2CCCN2Cc2nc(N)c3ccccc3n2)c1 (stereo unspecified) | -29.5 |
| Cc1ccc(NC2CCN(C(=O)Cc3csc(C)n3)CC2)nn1 | -6.51 |
| CCNC(=O)[C@@H]1CCCN1[C@@H](C(=O)NC)C1CC1 | -2.39 |
| CC(C)C1CN(C(=O)c2cccs2)CCS1 (stereo unspecified) | 1.24 |
| O=C1CN(CC[C@@H](O)c2ccccc2)CCN1c1ccccc1Cl | 1.29 |
| Cc1nccn1CCCn1cncc1-c1ccc2c(c1)CC(C)N2C (stereo unspecified) | 0.94 |
| Cc1ccc(C(CNCc2ccc(C#N)cc2)N2CCOCC2)s1 (stereo unspecified) | 15.3 |
| COCCN1C(=O)CCC12CCN(C(=O)NC(C)C)CC2 | 4.45 |
| CCOC(=O)Cn1ccc2cc(NC(=O)N3CCSCC3)ccc21 | 9.68 |
| Cc1ccc(Nc2nccc(C3CCN(C(=O)CO)C3)n2)nc1 (stereo unspecified) | -2.56 |
| Cc1nc(CC(=O)N(C)C2CCCN(CCc3ccccc3)C2)cs1 (stereo unspecified) | 3.13 |
| O=C(CC1C=CCC1)Nc1ncn(CC(=O)N2CCCCCC2)n1 (stereo unspecified) | -3.72 |
| NC(=O)NCCC(=O)N1CCC(c2cc(Cc3ccccc3)n[nH]2)CC1 | 1.5 |

| SMILES | cytotoxicity at 10 µM [%] |
| --- | --- |
| CC(=O)c1cccc(OCCCC(=O)NC(C#N)CC(C)C)c1 (stereo unspecified) | -41.3 |
| Cc1ccc2cc(C(=O)NCCn3nc4ccccn4c3=O)[nH]c2c1 | 2.95 |
| O=C(c1n[nH]c(=O)c2ccccc12)N1CCC(O)(CN2CCOCC2)C1 (stereo unspecified) | -1.39 |
| CCOCC1CN(C(=O)Cc2ccccn2)Cc2c1cnn2CC (stereo unspecified) | -69.3 |
| COc1ccc(NC2CCN(C3CC3)C2=O)cn1 (stereo unspecified) | -10 |
| CCc1ncc(C(=O)N2CCOCC2CC(=O)c2ccccc2)s1 (stereo unspecified) | 2.58 |
| Cc1nn(C)c(N2CCOCC2)c1CNC(C)c1ccccn1 (stereo unspecified) | -10.7 |
| CCC(C)N(Cc1sccc1C)C(=O)c1ccc2cccnc2n1 (stereo unspecified) | 2.05 |
| Cc1nn(-c2ccccn2)c(C)c1[C@@H]1C=C[C@@H](NC(=O)CCC(=O)O)C1 | 4.59 |
| CSc1ccc(C(C(=O)O)N2CCCC2)cc1 (stereo unspecified) | 1.16 |
| CN1CCC(N[C@@H]2CO[C@H](CNC(=O)c3cccs3)[C@H]2O)CC1 | -0.376 |
| CC(c1cccnc1)N(C)Cc1csc(-c2ccccn2)n1 (stereo unspecified) | -10.4 |
| Cc1ncoc1C(=O)N1CCn2c(COCC3CC3)cnc2C1C (stereo unspecified) | -1.67 |
| CN(Cc1ncc[nH]1)CC(c1cccs1)N1CCOCC1 (stereo unspecified) | -4.22 |
| COc1cccc(C=CCCN2CCC(C(=O)N3CCCC3)CC2)c1 | 7.09 |
| CC(=O)N1CCN(c2ncnc3cc4c(cc23)OCCO4)CC1 | 13.4 |
| CN(C)S(=O)(=O)N1CCC(C)(c2ncc(C(N)=O)s2)CC1 | -0.318 |
| CCC(CNC(=O)CCn1cncn1)N1CCc2ccccc2C1 (stereo unspecified) | -137 |
| COc1ccc(-n2ncc(C(C)NC3CCSCC3)c2C)cc1 (stereo unspecified) | -4.57 |
| CCOc1ncccc1NC(=O)N1CCN(Cc2ccncc2)CC1 | -2.54 |
| Cc1cc(CN[C@@H](C)C(N)=O)c(C)s1 | -6.55 |
| Cn1ncc2c1NC(=O)CC2c1cccs1 (stereo unspecified) | -0.585 |
| c1ccc(-c2cc(CN3C[C@H]4CC[C@H]3C4)on2)cc1 | -5.33 |
